# Assay results pooled from the literature.
# Lines come from different studies, so protocols differ.
# Target: Serine/threonine-protein kinase DCLK2 (DCLK2, Homo sapiens, UniProt Q8N568)
# One construct used (Q8N568 1-766): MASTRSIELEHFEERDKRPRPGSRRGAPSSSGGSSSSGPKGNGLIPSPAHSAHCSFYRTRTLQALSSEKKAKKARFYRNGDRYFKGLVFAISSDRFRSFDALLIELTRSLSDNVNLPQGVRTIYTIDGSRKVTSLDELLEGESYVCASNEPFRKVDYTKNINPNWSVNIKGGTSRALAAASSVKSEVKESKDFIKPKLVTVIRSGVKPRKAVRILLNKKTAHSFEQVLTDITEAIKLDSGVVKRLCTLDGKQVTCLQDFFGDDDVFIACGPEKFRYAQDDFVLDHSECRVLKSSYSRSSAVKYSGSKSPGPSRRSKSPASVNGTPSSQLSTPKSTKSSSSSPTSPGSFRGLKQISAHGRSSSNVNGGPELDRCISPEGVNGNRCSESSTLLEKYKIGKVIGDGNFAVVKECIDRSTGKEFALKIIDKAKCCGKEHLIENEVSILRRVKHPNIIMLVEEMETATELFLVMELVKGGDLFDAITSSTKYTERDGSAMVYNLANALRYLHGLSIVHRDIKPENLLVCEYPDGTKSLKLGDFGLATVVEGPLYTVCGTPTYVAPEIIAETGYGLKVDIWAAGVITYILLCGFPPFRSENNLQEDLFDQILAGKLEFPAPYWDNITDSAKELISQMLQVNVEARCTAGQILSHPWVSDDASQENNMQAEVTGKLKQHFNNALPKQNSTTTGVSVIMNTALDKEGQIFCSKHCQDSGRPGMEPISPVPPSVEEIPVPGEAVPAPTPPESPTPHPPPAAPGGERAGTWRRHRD
Structure (SMILES),assay,setting,quantity,result
Cn1cncc1C1=CN(c2ncnc3[nH]cnc23)CCS1,"enzyme activity, inhibitor, radiometric",50 nM,inhibition,12.8%
CC(C)(C)c1nc(-c2cccc(NS(=O)(=O)c3c(F)cccc3F)c2F)c(-c2ccnc(N)n2)s1,"enzyme activity, inhibitor, radiometric",1 µM,remaining activity,77%
COc1cc2ncnc(Nc3ccc(Oc4ccccc4)cc3C)c2cc1OC,"enzyme activity, inhibitor",1 µM,inhibition,1%
CS(=O)(=O)NCC[C@H](NC(=O)c1cncc2c1cnn2-c1ccc(F)cc1)c1ccnc(S(C)(=O)=O)c1,"cell-free assay, competition with immobilised ligand",1 µM,remaining binding,100%
C[S+]([O-])c1ccc(-c2nc(-c3ccncc3)c(-c3ccc(F)cc3)[nH]2)cc1 (stereo not shown),cell-free assay,0.5 µM,remaining signal,99.8%
CCS(=O)(=O)c1cc2cc(C[C@@](O)(CC(C)(C)c3ccc(F)cc3C(N)=O)C(F)(F)F)[nH]c2cn1,"cell-free assay, competition with immobilised ligand",1 µM,remaining binding,100%
CCN(CC)CCNC(=O)c1c(C)[nH]c(/C=C2\C(=O)Nc3ccc(F)cc32)c1C,"enzyme activity, inhibitor",0.3 µM,inhibition,-2%
CNC(=O)Nc1ccc2c(c1)[C@@]1(CC2)OC(=O)N(CC(=O)N(Cc2ccc(F)cc2)[C@@H](C)C(F)(F)F)C1=O,"cell-free assay, competition with immobilised ligand",1 µM,remaining binding,89%
Cc1ccc(Nc2nccc(N(C)c3ccc4c(C)n(C)nc4c3)n2)cc1S(N)(=O)=O,"enzyme activity, inhibitor",0.3 µM,inhibition,-2%
Cn1nc(C(=O)NCc2ccc(C(=O)O)cc2)cc1-c1ccc2[nH]ccc2c1,"cell-free assay, competition with immobilised ligand",0.1 µM,remaining binding,92%
Nc1ncnc2occ(-c3ccc(NC(=O)Nc4cc(C(F)(F)F)ccc4F)cc3)c12,"cell-free assay, inhibitor",20 µM,remaining signal,100%
CC(C)(O)[C@H]1CC[C@H](Nc2ccc3ncc(-c4cccc(C(F)(F)F)c4)n3n2)CC1,"enzyme activity, inhibitor",1 µM,remaining activity,95.3%
O=C(Nc1cnn(-c2csc(C(=O)NC3COC3)c2)c1)Nc1ccccc1Cl,"enzyme activity, inhibitor",5 µM,remaining activity,99.9%
Cc1cc(NC(=O)c2cccc3cc(-c4cccc5[nH]nc(N)c45)ccc23)ccc1F,"enzyme activity, inhibitor",0.1 µM,activity vs control,109%
Cc1c(NC(=O)c2cc(C(N)=O)nc3cc(F)ccc23)c(C(F)(F)F)nn1Cc1ccc(C(C)(C)C)cc1,"cell-free assay, competition with immobilised ligand",1 µM,remaining binding,83%
Cc1sc(C(=O)NC2COC2)cc1-n1cc(NC(=O)Nc2c(F)cccc2Cl)cn1,"enzyme activity, inhibitor",10 µM,remaining activity,107%
Cc1ccc(NC(=O)c2ccc(CN3CCN(C)CC3)cc2)cc1Nc1nc(-c2cccnc2)cs1,cell-free assay,0.5 µM,remaining signal,102%
CC/C(=N\NC(=O)NCc1cccc(O)c1)c1ccc(O)c(C)c1O,"enzyme activity, inhibitor",0.1 µM,inhibition,-8.9%
O=C1Nc2ccc(Cl)cc2C1=Cc1cc(Cl)c(O)c(Cl)c1,cell-free assay,0.5 µM,remaining signal,98%
CCCS(=O)(=O)Nc1ccc(F)c(C(=O)c2c[nH]c3ncc(-c4ccc(Cl)cc4)cc23)c1F,"enzyme activity, inhibitor",1 µM,inhibition,< 10%
Nc1cnc(N2CCc3cc(S(=O)(=O)Nc4c(F)cc(Cl)cc4F)cc(N4CCCC4=O)c32)nc1,"cell-free assay, competition with immobilised ligand",1 µM,remaining binding,100%
CNc1cccc2cc(C(=O)Nc3ccc(C(=O)O)cc3)c(=O)[nH]c12,"enzyme activity, inhibitor",10 µM,inhibition,-1.4%
